Values after ≈ are worked out from the molar mass of the structure shown.
What was measured:
Candida albicans [1] = test: Antifungal activity against Candida albicans ATCC 10261 at 35 degC after 48 to 96 hrs by broth microdilution test; format: functional; details: for MFC: Candida albicans, ATCC 10261, read-out: MFC
In short: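 Minimal fungicidal concentration for Candida. […] MFC is the lowest concentration allowing fewer than two colonies (99% killing).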

Candida parapsilosis = test: Antifungal activity against Candida parapsilosis ATCC 22019 at 35 degC after 48 hrs by broth microdilution test; format: functional; details: Lodderomyces parapsilosis, ATCC 22019, 48 h; for MFC: read-out: MFC; for MIC: read-out: MIC
In short: (§1)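 Broth microdilution per NCCLS M27-A2. Stocks in 100% DMSO, diluted in RPMI 1640 with 0.165 M MOPS at pH 7.0; final range 0.25–128 µg/mL. Inoculum 1000–5000 cells/mL from SDA subcultures. […] C. parapsilosis ATCC22019 served as QC strain.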

Candida albicans [2] = test: Antifungal activity against Candida albicans ATCC 10261 at 35 degC after 48 hrs by broth microdilution test; format: functional; details: Candida albicans, ATCC 10261, 48 h; for MIC: read-out: MIC; for MIC50: read-out: MIC50; for MIC90: read-out: MIC90; in short: as §1
Arthrodermataceae [3] = test: Antifungal activity against dermatophytes at 28 degC after 48 to 96 hrs by broth microdilution test
Arthrodermataceae [4] = test: Antifungal activity against dermatophytes at 28 degC after 7 days by broth microdilution test; format: functional; details: 168 h
In short: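 Ten clinical isolates (two M. canis, five M. gypseum, three T. mentagrophytes) tested by NCCLS M38-A broth microdilution in MOPS-buffered RPMI 1640, pH 7.0, over 0.25–128 µg/mL. Conidial/hyphal suspension from PDA slants (28 °C, 7 days) adjusted to 65–70% transmittance at OD530, then diluted 1:50.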

Arthrodermataceae [5] = test: Antifungal activity against dermatophytes at 28 degC after 5 days by broth microdilution test; details: for MFC: Arthrodermataceae

MIC (Candida parapsilosis) | MIC (Candida albicans [2]) | MIC50 (Candida albicans [2]) | MIC90 (Candida albicans [2]) | MIC (Arthrodermataceae [4]) | MIC50 (Arthrodermataceae [4]) | MIC90 (Arthrodermataceae [4]) | SMILES | MFC50 (Candida albicans [1]) | MFC90 (Candida albicans [1]) | MFC (Candida albicans [1]) | MFC (Candida parapsilosis) | MFC50 (Arthrodermataceae [3]) | MFC90 (Arthrodermataceae [5]) | MFC (Arthrodermataceae [5])
8 µg/mL (≈ 25 µM) | 46.5 µg/mL (≈ 145 µM) | 32 µg/mL (≈ 99.9 µM) | 64 µg/mL (≈ 200 µM) |  |  |  | Cc1ccc(C(CCn2ccnc2)Oc2ccc(C)cc2C)cc1 (stereo not drawn) | 64 µg/mL (≈ 200 µM) | 64 µg/mL (≈ 200 µM) | 62 µg/mL (≈ 193 µM) | 32 µg/mL (≈ 99.9 µM) |  |  | 
32 µg/mL (≈ 88.3 µM) | > 128 µg/mL | > 128 µg/mL | > 128 µg/mL | 17.6 µg/mL (≈ 48.6 µM) | 16 µg/mL (≈ 44.2 µM) | 32 µg/mL (≈ 88.3 µM) | Cc1ccc(C(CCn2cncn2)Oc2ccc(Cl)cc2Cl)cc1 (stereo not drawn) | >128 µg/mL | >128 µg/mL | > 128 µg/mL | 64 µg/mL (≈ 177 µM) | 32 µg/mL (≈ 88.3 µM) | >128 µg/mL | 122 µg/mL (≈ 336 µM)
0.5 µg/mL (≈ 1.44 µM) | 13.8 µg/mL (≈ 39.7 µM) | 16 µg/mL (≈ 46.1 µM) | 16 µg/mL (≈ 46.1 µM) | 7.2 µg/mL (≈ 20.7 µM) | 8 µg/mL (≈ 23 µM) | 8 µg/mL (≈ 23 µM) | Clc1cc(Cl)cc(OC(CCn2ccnc2)c2ccccc2)c1 (stereo not drawn) | 32 µg/mL (≈ 92.2 µM) | 64 µg/mL (≈ 184 µM) | 29.8 µg/mL (≈ 85.8 µM) | 4 µg/mL (≈ 11.5 µM) | 16 µg/mL (≈ 46.1 µM) | 16 µg/mL (≈ 46.1 µM) | 15 µg/mL (≈ 43.2 µM)
32 µg/mL (≈ 76.9 µM) | > 128 µg/mL | > 128 µg/mL | > 128 µg/mL |  |  |  | Clc1ccc(C(OCCn2ccnc2)c2ccc(Cl)cc2Cl)c(Cl)c1 | >128 µg/mL | >128 µg/mL | > 128 µg/mL | 64 µg/mL (≈ 154 µM) |  |  | 
32 µg/mL | 78.1 µg/mL | 64 µg/mL | 128 µg/mL |  |  |  | O=[N+]([O-])O.c1ccc(C(OCCn2ccnc2)c2ccccc2)cc1 | 128 µg/mL | >256 µg/mL | 230 µg/mL | 64 µg/mL |  |  | 
8 µg/mL (≈ 23 µM) | 52.1 µg/mL (≈ 150 µM) | 64 µg/mL (≈ 184 µM) | 64 µg/mL (≈ 184 µM) | 11.2 µg/mL (≈ 32.1 µM) | 8 µg/mL (≈ 23 µM) | 16 µg/mL (≈ 45.9 µM) | Cc1ccc(C(CCn2ccnc2)Oc2ccc(C(C)(C)C)cc2)cc1 (stereo not drawn) | 64 µg/mL (≈ 184 µM) | 64 µg/mL (≈ 184 µM) | 58 µg/mL (≈ 166 µM) | 16 µg/mL (≈ 45.9 µM) | 16 µg/mL (≈ 45.9 µM) | 16 µg/mL (≈ 45.9 µM) | 14.4 µg/mL (≈ 41.3 µM)
1 µg/mL (≈ 2.77 µM) | 42 µg/mL (≈ 116 µM) | 8 µg/mL (≈ 22.1 µM) | 128 µg/mL (≈ 354 µM) |  |  |  | Cc1ccc(C(CCn2ccnc2)Oc2c(Cl)cccc2Cl)cc1 (stereo not drawn) | 32 µg/mL (≈ 88.6 µM) | 128 µg/mL (≈ 354 µM) | 62.9 µg/mL (≈ 174 µM) | 16 µg/mL (≈ 44.3 µM) |  |  | 
8 µg/mL (≈ 19.2 µM) | 51 µg/mL (≈ 123 µM) | 64 µg/mL (≈ 154 µM) | 64 µg/mL (≈ 154 µM) |  |  |  | Clc1ccc(OC(CCn2ccnc2)c2ccc(Cl)cc2Cl)c(Cl)c1 (stereo not drawn) | 64 µg/mL (≈ 154 µM) | 64 µg/mL (≈ 154 µM) | 64 µg/mL (≈ 154 µM) | 64 µg/mL (≈ 154 µM) |  |  | 
8 µg/mL (≈ 27 µM) | 32.1 µg/mL (≈ 108 µM) | 32 µg/mL (≈ 108 µM) | 64 µg/mL (≈ 216 µM) | 16.1 µg/mL (≈ 54.3 µM) | 16 µg/mL (≈ 54 µM) | 16 µg/mL (≈ 54 µM) | Fc1ccc(C(CCn2ccnc2)Oc2ccccc2)cc1 (stereo not drawn) | 64 µg/mL (≈ 216 µM) | 64 µg/mL (≈ 216 µM) | 57.6 µg/mL (≈ 194 µM) | 32 µg/mL (≈ 108 µM) | 32 µg/mL (≈ 108 µM) | 32 µg/mL (≈ 108 µM) | 28.5 µg/mL (≈ 96.2 µM)
2 µg/mL (≈ 5.76 µM) | 46.2 µg/mL (≈ 133 µM) | 64 µg/mL (≈ 184 µM) | 64 µg/mL (≈ 184 µM) | 7.6 µg/mL (≈ 21.9 µM) | 8 µg/mL (≈ 23 µM) | 8 µg/mL (≈ 23 µM) | Clc1cccc(Cl)c1OC(CCn1ccnc1)c1ccccc1 (stereo not drawn) | 64 µg/mL (≈ 184 µM) | 64 µg/mL (≈ 184 µM) | 64 µg/mL (≈ 184 µM) | 32 µg/mL (≈ 92.2 µM) | 32 µg/mL (≈ 92.2 µM) | 32 µg/mL (≈ 92.2 µM) | 28.8 µg/mL (≈ 82.9 µM)
4 µg/mL (≈ 11.7 µM) | 16 µg/mL (≈ 46.9 µM) | 16 µg/mL (≈ 46.9 µM) | 16 µg/mL (≈ 46.9 µM) |  |  |  | Cc1ccc(C(CCn2ccnc2)Oc2ccc(Cl)cc2C)cc1 (stereo not drawn) | 64 µg/mL (≈ 188 µM) | 64 µg/mL (≈ 188 µM) | 58 µg/mL (≈ 170 µM) | 16 µg/mL (≈ 46.9 µM) |  |  | 
